Measurements reported in ChEMBL document CHEMBL4387722.

Legend:
[1] = target: T1, Phosphotyrosine protein phosphatase (Mycobacterium tuberculosis, UniProt A0A045ISB3); assay: Inhibition of Mycobacterium tuberculosis His-tagged PtpB expressed in Escherichia coli Rosetta 2 (DE3) using pNPP as substrate after 30 mins by spectrophotometric method
T1 sequence (A0A045ISB3 whole entry): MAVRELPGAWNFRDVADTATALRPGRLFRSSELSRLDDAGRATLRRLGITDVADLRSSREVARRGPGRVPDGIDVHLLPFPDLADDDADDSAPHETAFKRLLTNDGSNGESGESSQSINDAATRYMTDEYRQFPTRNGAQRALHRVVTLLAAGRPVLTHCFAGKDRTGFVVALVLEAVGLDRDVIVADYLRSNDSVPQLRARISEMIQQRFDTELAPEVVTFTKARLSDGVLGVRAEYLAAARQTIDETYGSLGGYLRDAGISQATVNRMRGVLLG

[2] = target: T2, Tyrosine-protein phosphatase non-receptor type 1 (Homo sapiens, UniProt P18031); assay: Inhibition of human PTPN1 expressed in Escherichia coli Rosetta 2 (DE3) using pNPP as substrate after 45 mins by spectrophotometric method
T2 sequence (P18031 whole entry): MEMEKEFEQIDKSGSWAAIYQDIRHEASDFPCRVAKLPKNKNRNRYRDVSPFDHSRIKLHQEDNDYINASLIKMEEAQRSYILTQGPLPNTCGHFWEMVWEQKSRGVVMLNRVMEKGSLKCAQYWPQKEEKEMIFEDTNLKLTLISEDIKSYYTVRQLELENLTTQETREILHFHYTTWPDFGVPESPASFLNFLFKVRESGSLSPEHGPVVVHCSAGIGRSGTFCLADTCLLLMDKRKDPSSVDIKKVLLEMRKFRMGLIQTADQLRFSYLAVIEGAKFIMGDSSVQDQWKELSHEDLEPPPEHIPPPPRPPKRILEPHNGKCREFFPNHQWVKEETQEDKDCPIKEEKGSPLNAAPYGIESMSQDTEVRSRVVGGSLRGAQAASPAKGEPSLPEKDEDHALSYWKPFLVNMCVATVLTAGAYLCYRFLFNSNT

[3] = target: T3, Tyrosine-protein phosphatase non-receptor type 2 (Homo sapiens, UniProt P17706); assay: Inhibition of human PTPN2 expressed in Escherichia coli Rosetta 2 (DE3) using pNPP as substrate after 45 mins by spectrophotometric method
T3 sequence (P17706 whole entry): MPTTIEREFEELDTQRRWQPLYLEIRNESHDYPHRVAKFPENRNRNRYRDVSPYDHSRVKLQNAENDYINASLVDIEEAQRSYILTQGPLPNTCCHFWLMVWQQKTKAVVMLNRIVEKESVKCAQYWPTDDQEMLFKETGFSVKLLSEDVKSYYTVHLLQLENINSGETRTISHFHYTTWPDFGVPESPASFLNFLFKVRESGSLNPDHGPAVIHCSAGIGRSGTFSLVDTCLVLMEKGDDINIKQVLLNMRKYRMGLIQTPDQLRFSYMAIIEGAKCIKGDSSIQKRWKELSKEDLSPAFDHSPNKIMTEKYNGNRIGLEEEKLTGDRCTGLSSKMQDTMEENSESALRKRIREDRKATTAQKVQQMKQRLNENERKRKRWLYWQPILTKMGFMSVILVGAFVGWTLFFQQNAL

[4] = target: T4, Tyrosine-protein phosphatase non-receptor type 5 (Homo sapiens, UniProt P54829); assay: Inhibition of human PTPN5 expressed in Escherichia coli Rosetta 2 (DE3) using pNPP as substrate after 45 mins by spectrophotometric method
T4 sequence (P54829 whole entry): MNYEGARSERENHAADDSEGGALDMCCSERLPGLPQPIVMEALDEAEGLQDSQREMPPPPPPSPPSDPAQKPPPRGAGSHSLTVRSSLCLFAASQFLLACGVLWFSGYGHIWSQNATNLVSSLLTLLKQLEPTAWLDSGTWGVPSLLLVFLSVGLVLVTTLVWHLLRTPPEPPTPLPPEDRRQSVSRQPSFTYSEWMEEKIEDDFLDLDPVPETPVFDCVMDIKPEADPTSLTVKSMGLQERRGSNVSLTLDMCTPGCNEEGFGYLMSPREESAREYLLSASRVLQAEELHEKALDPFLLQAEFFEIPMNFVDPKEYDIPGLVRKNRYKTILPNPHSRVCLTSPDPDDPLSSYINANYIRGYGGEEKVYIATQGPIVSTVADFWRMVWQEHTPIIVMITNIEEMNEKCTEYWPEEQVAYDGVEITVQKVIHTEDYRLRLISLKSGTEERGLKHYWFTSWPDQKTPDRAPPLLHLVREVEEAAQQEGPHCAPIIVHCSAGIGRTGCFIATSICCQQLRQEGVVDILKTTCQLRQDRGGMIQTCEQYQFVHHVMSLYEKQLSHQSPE

[5] = system: Mycobacterium tuberculosis; assay: Antitubercular activity against Mycobacterium tuberculosis H37Rv after 5 days at 200 uM relative to control; type: functional; settings: 120 h
Method in brief: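 M. tuberculosis grown in liquid culture with compound at a fixed 200 μM for 5 days. Growth inhibition expressed as percent of control.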

[6] = Inhibition of refolded rhodanese (unknown origin) preincubated with Escherichia coli GroEL/GroES for 60 mins by measuring rhodanese enzyme activity followed by compound addition by Fe(SCN)3 dye based spectrometric analysis; design: species or system Homo sapiens
[7] = target: T5, Malate dehydrogenase, mitochondrial (Sus scrofa, UniProt P00346); assay: Inhibition of refolded pig heart mitochondrial MDH preincubated with Escherichia coli GroEL/GroES for 45 mins using sodium mesoxalate as substrate followed by compound addition and measured after 20 to 30 mins by spectrometric analysis
T5 sequence (P00346 whole entry): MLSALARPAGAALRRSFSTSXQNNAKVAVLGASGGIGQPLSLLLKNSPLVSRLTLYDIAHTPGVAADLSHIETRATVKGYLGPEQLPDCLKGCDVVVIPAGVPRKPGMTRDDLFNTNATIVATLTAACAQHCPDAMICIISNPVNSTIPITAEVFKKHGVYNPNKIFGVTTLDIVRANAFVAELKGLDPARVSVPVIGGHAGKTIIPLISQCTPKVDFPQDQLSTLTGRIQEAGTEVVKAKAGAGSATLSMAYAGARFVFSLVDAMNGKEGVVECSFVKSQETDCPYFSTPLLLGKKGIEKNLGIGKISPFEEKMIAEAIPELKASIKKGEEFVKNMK

E. coli GroEL/ES [8] = target: T6, E. coli GroEL/ES (Escherichia coli, UniProt P0A6F5); assay: Inhibition of Escherichia coli GroEL expressed in Escherichia coli DH5alpha/Escherichia coli GroES expressed in Escherichia coli BL21 (DE3) assessed as reduction in GroEL/GroES-mediated denatured rhodanese refolding by measuring rhodanese enzyme activity after 45 mins by Fe(SCN)3 dye based spectrometric analysis
T6 sequence (P0A6F5 whole entry, looked up): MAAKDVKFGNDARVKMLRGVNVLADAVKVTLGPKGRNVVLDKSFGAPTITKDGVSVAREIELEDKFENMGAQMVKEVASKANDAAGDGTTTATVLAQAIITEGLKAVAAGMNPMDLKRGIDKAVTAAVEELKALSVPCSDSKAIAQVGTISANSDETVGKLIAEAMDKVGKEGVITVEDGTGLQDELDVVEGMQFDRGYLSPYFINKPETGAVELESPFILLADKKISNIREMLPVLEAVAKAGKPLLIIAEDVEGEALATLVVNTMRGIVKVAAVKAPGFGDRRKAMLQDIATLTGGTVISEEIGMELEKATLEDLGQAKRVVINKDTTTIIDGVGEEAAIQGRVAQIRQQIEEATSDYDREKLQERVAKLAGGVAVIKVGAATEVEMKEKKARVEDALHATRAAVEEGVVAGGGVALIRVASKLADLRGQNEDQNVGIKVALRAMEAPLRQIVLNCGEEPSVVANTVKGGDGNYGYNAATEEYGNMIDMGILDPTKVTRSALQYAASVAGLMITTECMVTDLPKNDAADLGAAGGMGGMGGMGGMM

E. coli GroEL/ES [9] = target: T6, E. coli GroEL/ES; assay: Inhibition of Escherichia coli GroEL expressed in Escherichia coliDH5alpha/Escherichia coli GroES expressed in Escherichia coli BL21 (DE3) assessed as reduction in GroEL/GroES-mediated denatured pig heart mitochondrial MDH refolding by measuring MDH enzyme activity using sodium mesoxalate as substrate after 20 to 40 mins by spectrometric analysis
HSP60/HSP10 = HSP60/HSP10 (Homo sapiens, UniProt P10809); assay: Inhibition of human HSP60 expressed in Escherichia coli Rosetta 2(DE3)/human HSP10 expressed in Escherichia coli Rosetta 2(DE3) pLysS cells assessed as reduction in HSP60/HSP10-mediated denatured pig heart mitochondrial MDH refolding by measuring MDH enzyme activity using sodium mesoxalate as substrate after 40 to 60 mins by spectrometric analysis
Sequence of HSP60/HSP10 (P10809 whole entry): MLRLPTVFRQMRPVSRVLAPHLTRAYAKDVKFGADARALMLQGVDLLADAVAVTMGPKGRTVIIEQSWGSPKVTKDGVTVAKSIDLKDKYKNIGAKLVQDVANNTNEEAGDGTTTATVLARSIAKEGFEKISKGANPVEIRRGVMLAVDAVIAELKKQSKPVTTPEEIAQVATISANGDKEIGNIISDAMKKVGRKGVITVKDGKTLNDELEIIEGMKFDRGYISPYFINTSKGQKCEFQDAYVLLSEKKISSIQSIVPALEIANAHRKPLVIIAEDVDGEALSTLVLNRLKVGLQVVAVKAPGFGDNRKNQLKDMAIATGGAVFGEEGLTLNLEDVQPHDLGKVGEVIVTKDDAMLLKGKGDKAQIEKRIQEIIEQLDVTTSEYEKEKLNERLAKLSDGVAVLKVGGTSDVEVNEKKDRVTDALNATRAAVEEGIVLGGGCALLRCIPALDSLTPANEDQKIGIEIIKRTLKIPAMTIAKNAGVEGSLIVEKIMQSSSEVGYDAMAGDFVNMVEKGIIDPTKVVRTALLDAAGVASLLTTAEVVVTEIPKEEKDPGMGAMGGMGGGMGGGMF
Sequence of HSP60/HSP10 (P61604 whole entry, further chain): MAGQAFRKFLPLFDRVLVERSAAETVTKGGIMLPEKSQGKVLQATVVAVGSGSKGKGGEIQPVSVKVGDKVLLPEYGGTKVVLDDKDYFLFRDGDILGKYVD

[10] = Cytotoxicity against human THLE3 cells assessed as reduction in cell viability after 48 hrs by Alamar blue assay; type: cell-based
Method in brief: (§1)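 Alamar Blue viability read-out. Human liver (THLE-3) and kidney (HEK 293) cells incubated with compound for 48 h. Tested in dose-response to derive CC50.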

[11] = Cytotoxicity against human HEK293 cells assessed as reduction in cell viability after 48 hrs by Alamar blue assay; type: cell-based; method in brief: as §1
[12] = system: Mycobacterium tuberculosis; assay: Antitubercular activity against Mycobacterium tuberculosis H37Rv after 5 days; type: functional, organism-based; settings: 120 h

Structure (SMILES)	IC50 [1] [µM]	IC50 [2] [µM]	IC50 [3] [µM]	IC50 [4] [µM]	inhibition at 200 µM [5] [%]	IC50 [6] [µM]	IC50 [7] [µM]	IC50 (E. coli GroEL/ES [8]) [µM]	IC50 (E. coli GroEL/ES [9]) [µM]	IC50 (HSP60/HSP10) [µM]	CC50 at 48 h [10] [µM]	CC50 at 48 h [11] [µM]	EC50 [12] [µM]
O=S(=O)(Nc1ccc2oc(-c3ccccc3)nc2c1)c1ccc(C(F)(F)F)cc1	26	36	44	27	0	> 100	> 63	159	64	> 100	49	74	
O=S(=O)(Nc1ccc2oc(-c3ccccc3)nc2c1)c1ccc(Cl)c(Cl)c1	33	35	33	25	22	> 100	> 63	152	79	> 100	55	71	
COc1ccc(S(=O)(=O)Nc2ccc3oc(-c4ccccc4)nc3c2)cc1	73	46	50	37	75	> 100	> 63			> 100	53	91	167
O=S(=O)(Nc1ccc(-c2nc3cc(NS(=O)(=O)c4cccc5nonc45)ccc3o2)cc1)c1cccc2nonc12	8.8	34	58	40	76								> 200
CS(=O)(=O)Nc1ccc(-c2nc3cc(NS(C)(=O)=O)ccc3o2)cc1	> 100	> 100	> 100	> 100	62								> 200
Nc1ccc(S(=O)(=O)Nc2ccc(-c3nc4cc(NS(=O)(=O)c5ccc(N)cc5)ccc4o3)cc2)cc1	16	27	32	41	51								> 200
COc1ccc(S(=O)(=O)Nc2ccc(-c3nc4ccccc4o3)cc2)cc1	61	42	53	45	72	> 100	> 63			> 100	86	> 100	179
COc1cccc(S(=O)(=O)Nc2ccc(-c3nc4ccccc4o3)cc2)c1	67	51	67	48	74	> 100	> 63			80	84	> 100	156
O=S(=O)(Nc1ccc(-c2nc3ccccc3o2)cc1)c1ccc(O)cc1	93	70	> 100	81	77	> 100	> 63			78	> 100	> 100	> 200
O=S(=O)(Nc1ccc(-c2nc3ccccc3o2)cc1)c1cccc(O)c1	79	> 100	> 100	84	61	> 100	> 63			62	97	> 100	189
O=S(=O)(Nc1ccc2oc(-c3ccccc3)nc2c1)c1cccc(F)c1	93	71	> 100	42	56	> 100	> 63			> 100	41	68	> 200
CS(=O)(=O)Nc1ccc2oc(-c3ccc(NS(=O)(=O)c4ccc(Cl)s4)cc3)nc2c1	46	73	> 100	> 100	85								104
O=S(=O)(Nc1ccc(-c2nc3cc(NS(=O)(=O)c4ccccc4Br)ccc3o2)cc1)c1ccccc1Br	20	24	28	31	50								> 200
N#Cc1cccc(S(=O)(=O)Nc2ccc(-c3nc4cc(NS(=O)(=O)c5cccc(C#N)c5)ccc4o3)cc2)c1	33	37	48	44	65								> 200
O=S(=O)(Nc1ccc(-c2nc3cc(NS(=O)(=O)c4cccc(F)c4)ccc3o2)cc1)c1cccc(F)c1	13	36	32	31	48								> 200
Cc1cccc(S(=O)(=O)Nc2ccc3oc(-c4ccccc4)nc3c2)c1	63	53	57	39	82	> 100	> 63			> 100	38	69	161
N#Cc1ccccc1S(=O)(=O)Nc1ccc(-c2nc3cc(NS(=O)(=O)c4ccccc4C#N)ccc3o2)cc1	18	56	69	47	85								113
